Reference: ChEMBL document CHEMBL1811814, “Synthesis and evaluation of indole, pyrazole, chromone and pyrimidine based conjugates for tumor growth inhibitory activities--development of highly efficacious cytotoxic agents” (Eur J Med Chem, 2010)

What was measured:
Assay type in all cases: functional
Design in all cases: scale not given: the % may be the effect or the level left
[1] = tested on: A498; test: Growth inhibition of human A498 cells assessed tumor cell growth at 10^-5 M
Method in brief: (§1)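 NCI 60-human-tumor-cell-line panel screen. Each compound was tested at a single concentration of 10^-5 M, and percent growth of tumor cells was recorded for each cell line. Growth inhibition was expressed from these percent-growth values.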

[2] = tested on: NCI-H226; test: Growth inhibition of human NCI-H226 cells assessed tumor cell growth at 10^-5 M; method in brief: as §1
[3] = tested on: MDA-MB-435; test: Growth inhibition of human MDA-MB-435 cells assessed tumor cell growth at 10^-5 M; method in brief: as §1
[4] = tested on: KM12; test: Growth inhibition of human KM12 cells assessed tumor cell growth at 10^-5 M; method in brief: as §1
[5] = tested on: SK-MEL-5; test: Growth inhibition of human SK-MEL-5 cells assessed tumor cell growth at 10^-5 M; method in brief: as §1
[6] = tested on: NCI-H322M; test: Growth inhibition of human NCI-H322M cells assessed tumor cell growth at 10^-5 M; method in brief: as §1
[7] = tested on: NCI/ADR-RES; test: Growth inhibition of human NCI/ADR-RES cells assessed tumor cell growth at 10^-5 M; method in brief: as §1
[8] = tested on: 786-0; test: Growth inhibition of human 786-0 cells assessed tumor cell growth at 10^-5 M; method in brief: as §1
[9] = tested on: MDA-MB-231; test: Growth inhibition of human MDA-MB-231 cells assessed tumor cell growth at 10^-5 M; method in brief: as §1
[10] = tested on: CCRF-CEM; test: Growth inhibition of human CCRF-CEM cells assessed tumor cell growth at 10^-5 M; method in brief: as §1
[11] = tested on: OVCAR-4; test: Growth inhibition of human OVCAR4 cells assessed tumor cell growth at 10^-5 M; method in brief: as §1
[12] = tested on: T47D; test: Growth inhibition of human T47D cells assessed tumor cell growth at 10^-5 M
Method in brief: (§2)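 Single-dose screen at 10^-5 M across the 60 human tumor cell line panel, run to NCI standards. The value is the percent growth of each cell line in the presence of compound. Compounds active at this dose moved on to five-concentration testing (10^-4 to 10^-8 M).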

[13] = tested on: HOP-62; test: Growth inhibition of human HOP62 cells assessed tumor cell growth at 10^-5 M; method in brief: as §1
[14] = tested on: SK-OV-3; test: Growth inhibition of human SKOV3 cells assessed tumor cell growth at 10^-5 M; method in brief: as §1
[15] = tested on: Malme-3M; test: Growth inhibition of human MALME-3M cells assessed tumor cell growth at 10^-5 M; method in brief: as §1
[16] = tested on: UACC-257; test: Growth inhibition of human UACC257 cells assessed tumor cell growth at 10^-5 M; method in brief: as §2
[17] = tested on: OVCAR-5; test: Growth inhibition of human OVCAR5 cells assessed tumor cell growth at 10^-5 M; method in brief: as §1
[18] = tested on: OVCAR-8; test: Growth inhibition of human OVCAR8 cells assessed tumor cell growth at 10^-5 M; method in brief: as §1
[19] = tested on: U-251; test: Growth inhibition of human U251 cells assessed tumor cell growth at 10^-5 M; method in brief: as §2
[20] = tested on: RXF 393; test: Growth inhibition of human RXF393 cells assessed tumor cell growth at 10^-5 M; method in brief: as §1
[21] = tested on: MCF7; test: Growth inhibition of human MCF7 cells assessed tumor cell growth at 10^-5 M; method in brief: as §1
[22] = tested on: HOP-92; test: Growth inhibition of human HOP92 cells assessed tumor cell growth at 10^-5 M; method in brief: as §1
[23] = tested on: HT-29; test: Growth inhibition of human HT-29 cells assessed tumor cell growth at 10^-5 M; method in brief: as §1
[24] = tested on: HCC 2998; test: Growth inhibition of human HCC2998 cells assessed tumor cell growth at 10^-5 M; method in brief: as §1
[25] = tested on: HL-60(TB); test: Growth inhibition of human HL-60(TB) cells assessed tumor cell growth at 10^-5 M
Method in brief: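 HL-60(TB), part of the 60-line panel, tested at a single concentration of 10^-5 M. The read-out is percent tumor cell growth relative to untreated growth.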

[26] = tested on: ACHN; test: Growth inhibition of human ACHN cells assessed tumor cell growth at 10^-5 M; method in brief: as §1
[27] = tested on: SNB-19; test: Growth inhibition of human SNB19 cells assessed tumor cell growth at 10^-5 M; method in brief: as §2
[28] = tested on: NCI-H522; test: Growth inhibition of human NCI-H522 cells assessed tumor cell growth at 10^-5 M; method in brief: as §1
[29] = tested on: SK-MEL-2; test: Growth inhibition of human SK-MEL-2 cells assessed tumor cell growth at 10^-5 M; method in brief: as §1
[30] = tested on: HCT-15; test: Growth inhibition of human HCT15 cells assessed tumor cell growth at 10^-5 M; method in brief: as §1
[31] = tested on: IGROV-1; test: Growth inhibition of human IGROV1 cells assessed tumor cell growth at 10^-5 M; method in brief: as §1
[32] = tested on: DU-145; test: Growth inhibition of human DU145 cells assessed tumor cell growth at 10^-5 M; method in brief: as §1
[33] = tested on: UO-31; test: Growth inhibition of human UO31 cells assessed tumor cell growth at 10^-5 M; method in brief: as §2
[34] = Growth inhibition of human Hs 578T cells assessed tumor cell growth at 10^-5 M; method in brief: as §1
[35] = tested on: NCI-H460; test: Growth inhibition of human NCI-H460 cells assessed tumor cell growth at 10^-5 M; method in brief: as §1
[36] = tested on: M14; test: Growth inhibition of human M14 cells assessed tumor cell growth at 10^-5 M; method in brief: as §1
[37] = tested on: SW-620; test: Growth inhibition of human SW620 cells assessed tumor cell growth at 10^-5 M; method in brief: as §2
[38] = tested on: SF-539; test: Growth inhibition of human SF539 cells assessed tumor cell growth at 10^-5 M; method in brief: as §1
[39] = tested on: SF-268; test: Growth inhibition of human SF268 cells assessed tumor cell growth at 10^-5 M; method in brief: as §1
[40] = tested on: SF-295; test: Growth inhibition of human SF295 cells assessed tumor cell growth at 10^-5 M; method in brief: as §1
[41] = tested on: TK-10; test: Growth inhibition of human TK10 cells assessed tumor cell growth at 10^-5 M; method in brief: as §2
[42] = tested on: HCT-116; test: Growth inhibition of human HCT116 cells assessed tumor cell growth at 10^-5 M; method in brief: as §1
[43] = tested on: MOLT-4; test: Growth inhibition of human MOLT4 cells assessed tumor cell growth at 10^-5 M; method in brief: as §1
[44] = tested on: CAKI-1; test: Growth inhibition of human Caki1 cells assessed tumor cell growth at 10^-5 M; method in brief: as §1
[45] = tested on: SNB-75; test: Growth inhibition of human SNB75 cells assessed tumor cell growth at 10^-5 M; method in brief: as §2
[46] = tested on: EKVX; test: Growth inhibition of human EKVX cells assessed tumor cell growth at 10^-5 M; method in brief: as §1
[47] = tested on: A549; test: Growth inhibition of human A549 cells assessed tumor cell growth at 10^-5 M; method in brief: as §1
[48] = tested on: K562; test: Growth inhibition of human K562 cells assessed tumor cell growth at 10^-5 M; method in brief: as §1
[49] = tested on: SN12C; test: Growth inhibition of human SN12C cells assessed tumor cell growth at 10^-5 M; method in brief: as §1
[50] = tested on: LOX IMVI; test: Growth inhibition of human LOXIMVI cells assessed tumor cell growth at 10^-5 M; method in brief: as §1
[51] = tested on: PC-3; test: Growth inhibition of human PC3 cells assessed tumor cell growth at 10^-5 M; method in brief: as §1
[52] = tested on: UACC-62; test: Growth inhibition of human UACC62 cells assessed tumor cell growth at 10^-5 M; method in brief: as §2
[53] = tested on: BT-549; test: Growth inhibition of human BT549 cells assessed tumor cell growth at 10^-5 M; method in brief: as §1
[54] = tested on: MDA-MB-468; test: Growth inhibition of human MDA-MB-468 cells assessed tumor cell growth at 10^-5 M; method in brief: as §1
[55] = tested on: SK-MEL-28; test: Growth inhibition of human SK-MEL-28 cells assessed tumor cell growth at 10^-5 M; method in brief: as §1
[56] = tested on: OVCAR-3; test: Growth inhibition of human OVCAR3 cells assessed tumor cell growth at 10^-5 M; method in brief: as §1
[57] = tested on: NCI-H23; test: Growth inhibition of human NCI-H23 cells assessed tumor cell growth at 10^-5 M; method in brief: as §1
[58] = tested on: COLO 205; test: Growth inhibition of human COLO205 cells assessed tumor cell growth at 10^-5 M; method in brief: as §1

Q: Which Activity [1] does the source give for CC1=NN(c2cccc(Cl)c2)C(=O)/C1=C\c1cn(C(=O)c2c(Cl)cccc2Cl)c2ccccc12 here?
A: Its Activity is 102.24%.

Q: And the Activity [2]?
A: The Activity was 97.86%.

Q: What about the Activity [3] of the same compound?
A: The Activity was 109.08%.

Q: What about the Activity [4] of the same compound?
A: Its Activity is 100.84%.

Q: What about the Activity [5] of the same compound?
A: Its Activity is 93.87%.

Q: What about the Activity [6] of the same compound?
A: The Activity was 99.91%.

Q: And the Activity [7]?
A: Its Activity is 90.21%.

Q: And the Activity [8]?
A: The Activity was 101.2%.

Q: And the Activity [9]?
A: The Activity was 82.49%.

Q: What about the Activity [10] of the same compound?
A: The Activity was 107.14%.

Q: What about the Activity [11] of the same compound?
A: The Activity was 94.88%.

Q: What about the Activity [12] of the same compound?
A: Its Activity is 77.75%.

Q: What about the Activity [13] of the same compound?
A: Its Activity is 92.85%.

Q: And the Activity [14]?
A: The Activity was 93.9%.

Q: And the Activity [15]?
A: Its Activity is 100.66%.

Q: And the Activity [16]?
A: Its Activity is 88.84%.

Q: What about the Activity [17] of the same compound?
A: The Activity was 78.09%.

Q: What about the Activity [18] of the same compound?
A: Its Activity is 89.79%.

Q: And the Activity [19]?
A: The Activity was 111.4%.

Q: And the Activity [20]?
A: The Activity was 96.55%.

Q: What about the Activity [21] of the same compound?
A: Its Activity is 84.58%.

Q: What about the Activity [22] of the same compound?
A: Its Activity is 75.93%.

Q: And the Activity [23]?
A: Its Activity is 110.62%.

Q: And the Activity [24]?
A: Its Activity is 87.28%.

Q: And the Activity [25]?
A: Its Activity is 95.11%.

Q: And the Activity [26]?
A: The Activity was 90.96%.

Q: What about the Activity [27] of the same compound?
A: The Activity was 100.95%.

Q: And the Activity [28]?
A: Its Activity is 87.52%.

Q: What about the Activity [29] of the same compound?
A: The Activity was 95.14%.

Q: And the Activity [30]?
A: Its Activity is 102.31%.

Q: What about the Activity [31] of the same compound?
A: Its Activity is 100.26%.

Q: What about the Activity [32] of the same compound?
A: The Activity was 113.79%.

Q: And the Activity [33]?
A: The Activity was 75.46%.

Q: What about the Activity [34] of the same compound?
A: The Activity was 93.53%.

Q: What about the Activity [35] of the same compound?
A: The Activity was 102.74%.

Q: And the Activity [36]?
A: Its Activity is 88.55%.

Q: And the Activity [37]?
A: Its Activity is 96.65%.

Q: And the Activity [38]?
A: The Activity was 88.35%.

Q: What about the Activity [39] of the same compound?
A: Its Activity is 99.71%.

Q: What about the Activity [40] of the same compound?
A: Its Activity is 96.99%.

Q: What about the Activity [41] of the same compound?
A: Its Activity is 123.88%.

Q: And the Activity [42]?
A: The Activity was 93.25%.

Q: And the Activity [43]?
A: Its Activity is 78.5%.

Q: And the Activity [44]?
A: Its Activity is 89.11%.

Q: What about the Activity [45] of the same compound?
A: The Activity was 81.76%.

Q: What about the Activity [46] of the same compound?
A: Its Activity is 70.54%.

Q: And the Activity [47]?
A: The Activity was 103.17%.

Q: What about the Activity [48] of the same compound?
A: The Activity was 120.99%.

Q: What about the Activity [49] of the same compound?
A: Its Activity is 100.77%.

Q: What about the Activity [50] of the same compound?
A: Its Activity is 91.86%.

Q: And the Activity [51]?
A: The Activity was 93.89%.

Q: And the Activity [52]?
A: The Activity was 84.14%.

Q: And the Activity [53]?
A: The Activity was 95.67%.

Q: What about the Activity [54] of the same compound?
A: Its Activity is 98.04%.

Q: And the Activity [55]?
A: Its Activity is 108.69%.

Q: And the Activity [56]?
A: The Activity was 105.51%.

Q: What about the Activity [57] of the same compound?
A: Its Activity is 78.46%.

Q: And the Activity [58]?
A: The Activity was 105.8%.
